High-throughput results from PubChem.
5HT1E antag – 5-HT1E (human) receptor antagonism; hit rate 0.99% among 65,000; AID 571; P28566; CHO 5-HT1E Ga15 NFAT-bla reporter, FRET, antagonist; inhibition, % at 6 µM;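 active = inhibition above a set limit, the mean inhibition across every tested compound plus 3 SD, cut at about 29% in these data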;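 also: signal is the 460 over 535 nm emission ratio of beta-lactamase substrate; 0% = agonist plus DMSO wells and 100% = wells without agonist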
5-HT1A blocker – antagonists of human 5-HT1a serotonin receptor; CHO 5-HT1a Ga15 NFAT-bla reporter, antagonist mode; P08908; AID 612; hit rate 0.68% among 62,000; inhibition, % at 10 µM;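 active = inhibition above the mean of all tested compounds plus 3 SD, cut at about 43% in these data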;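 also: receptor stimulated by 5-CT agonist at 100 nM near EC80; beta-lactamase reporter measured by ratiometric fluorescence of a cleavable substrate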
Target sequence (P08908 whole entry, looked up): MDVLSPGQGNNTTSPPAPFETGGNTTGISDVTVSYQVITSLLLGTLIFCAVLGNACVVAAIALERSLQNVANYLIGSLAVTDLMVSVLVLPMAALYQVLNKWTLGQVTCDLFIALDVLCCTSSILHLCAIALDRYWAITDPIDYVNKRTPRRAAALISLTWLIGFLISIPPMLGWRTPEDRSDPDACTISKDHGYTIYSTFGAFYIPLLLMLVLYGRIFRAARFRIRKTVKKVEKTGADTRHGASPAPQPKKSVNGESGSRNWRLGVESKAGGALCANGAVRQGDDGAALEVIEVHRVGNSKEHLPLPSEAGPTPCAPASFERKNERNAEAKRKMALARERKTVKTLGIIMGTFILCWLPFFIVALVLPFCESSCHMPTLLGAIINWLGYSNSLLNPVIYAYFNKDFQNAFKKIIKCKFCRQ
S1P3 agonist – S1P3 (human) receptor agonism; activation, % at 4.5 µM; S1P3 NFAT-BLA reporter cells, FRET ratio; relative to 1 µM S1P, basal subtracted; Q99500; hit rate 0.1% among 60,000; AID 373;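 active = activation above the screen-wide mean plus 3 SD, cut at about 4.5% in these data, passing the limit was not always enough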
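material = human S1P3 NFAT-BLA reporter CHO cells | schedule = 4 h compound at 37 °C, 2 h substrate at RT | measured by = fluorescent BLA substrate, ex 405 nm, em 460/535 nm ratio | controls = 1 µM S1P reference | replication = primary once, confirmation triplicate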
5HT1a ag – activates the human 5-HT1a serotonin receptor | CHO 5-HT1a Ga15 NFAT-bla reporter, FRET ratio; 0% basal, 100% maximal reference agonist | activation, % at 10 µM | hit rate 0.56% among 65,000 | AID 567;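 active = activation above the screen-wide mean activation plus 3 SD, cut at about 19% in these data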;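 also: 0% = DMSO wells and 100% = 5-CT at EC100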
5HT1E ag – 5-HT1E (human) receptor agonism; hit rate 0.69% among 65,000; CHO 5-HT1E Ga15 NFAT-bla reporter, FRET; 0% DMSO wells, 100% control agonist wells; AID 574; activation, % at 6 µM;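 active = activation above a set limit, the screen-wide mean activation plus 3 SD, cut at about 8.5% in these data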;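 also: 100% = positive control agonist at 1 µM giving full maximal response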
S1P1 ag pot – activates or potentiates agonism at human S1P1 receptor; activation, % at 9.5 µM; P21453; S1P1 CRE-bla cells, forskolin, beta-lactamase FRET, potentiator mode; S1P1 agonist co-added at EC20, 2 nM; 100% = saturating reference agonist, 0% = basal; hit rate 0.57% among 56,000; AID 449;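 active = activation above a cutoff set at the mean activation of all tested compounds plus 3 SD, cut at about 54% in these data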;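 also: forskolin at 4 µM as EC80 and the EC20 agonist is SEW2871; 100% = SEW2871 at its EC100 plus forskolin at EC80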
* hit, by the source's call; · = not tested or not shown. In the library only some 3% were active in any assay of this set; here they are far more common.

SMILES	5HT1E antag	5-HT1A blocker	S1P3 agonist	5HT1a ag	5HT1E ag	S1P1 ag pot
CC(=O)c1cn(CC(=O)NCc2cccnc2)c2ccccc12	-3	-7	0	-2	0	-7
COc1ccccc1N1CCN(CCCNC(=O)Nc2ccccc2C)CC1	9	82*	·	0	3	·
CC(=O)CC1OC(=O)C(Br)=C1NCc1ccccc1 (centres undefined)	13	69*	-1	-1	0	-40
CC1=CCC2C(=O)N(c3ccc(C)c(Br)c3)C(=O)C2C1 (centres undefined)	-4	-2	-1	13	13*	-2
CC(C)c1ccc(OCc2nc(-c3ccccn3)no2)c(Br)c1	-13	-20	-2	5	1	86*
CCc1c(C)sc(NC(=O)c2cc(C3CC3)on2)c1C#N	-12	0	0	0	1	24
Cc1cccc2c(=O)cc(C)n(CC(=O)N3CCOCC3)c12	-5	0	0	-2	1	-7
COc1ccc(N2CCN(Cc3nc(N)nc(Nc4ccc(C)c(Cl)c4)n3)CC2)cc1	13	4	0	1	1	33
COc1cc(C(=O)OCn2nnc3ccccc3c2=O)cc(OC)c1OC	6	-6	·	1	1	·
COC(=O)c1ccccc1NC(=O)CSc1nc(-c2ccco2)cc(C(F)(F)F)n1	50*	28	-2	-2	-1	8
COc1cc(CC(=O)NCc2ccc3c(c2)OCO3)cc(OC)c1OC	0	-2	0	0	1	13
CCS(=O)(=O)N1CCC(NC(=O)c2ccco2)CC1	4	-2	0	-4	-1	-2
Cc1ccc(OCCn2c(C)c(/C=N/n3cnnc3)c3ccccc32)cc1	44*	1	0	1	0	-4
CSc1nc2[nH]c3c(c2c2nncn12)CC(C)(C)OC3	11	·	-3	-2	-1	-11
O=C(NCCc1c[nH]c2ccccc12)C(F)(F)C(F)F	11	9	-1	0	26*	6
COc1cc(CN2CCN(c3cccc(C)c3C)CC2)cc(OC)c1O	5	-2	-2	-2	57*	-18
CCCOCCOC(=O)c1[nH]c2c(c1C)C(=O)CC(c1cc(OC)ccc1OC)C2 (centres undefined)	81*	76*	-2	0	0	15
COc1cc([C@@H]2c3cc4c(cc3[C@H](O)[C@H]3COC(=O)[C@H]23)OCO4)cc(OC)c1OC	73*	·	-6	-3	0	-22
O=C1CCCc2sc3c(c2N1)CCCCC3	2	-1	0	1	11*	-16
COCCNC(=O)c1c(N)n(CCC2=CCCCC2)c2nc3ccccc3nc12	-26	·	4	29*	8	-54
CCN(CC)C(=O)CSc1ccccc1N	-8	-5	-1	20*	-1	·
Cc1cccc(NC(=O)C2CCCN(C(=O)Nc3ccccc3)C2)c1C (centres undefined)	5	0	0	0	88*	1
C=CCOC(=O)c1[nH]c2c(c1C)C(=O)CC(c1ccco1)C2 (centres undefined)	76*	51*	-1	-3	0	2
CCn1c(SCC(=O)Nc2cc(C)ccc2C)nc2c(c1=O)SC(C)C2 (centres undefined)	0	13	-1	70*	1	-6
COc1ccc(CNc2nc3ccccc3n2CCN2CCCCC2)c(OC)c1	-2	44*	-2	1	0	-25
SMILES	5HT1E antag	5-HT1A blocker	S1P3 agonist	5HT1a ag	5HT1E ag	S1P1 ag pot
CCOC(=O)C1CCN(c2ncnc3c2cnn3-c2ccc(Cl)cc2)CC1	-4	·	-4	3	0	-12
O=C(c1ccccc1)n1ccc2ccccc21	4	1	-1	-3	0	-4
COc1ccccc1Oc1ccc2c(c1)C(=O)N(c1ccc(O)cc1)C2=O	-3	-1	-1	-3	1	112*
Cc1ccc(S(=O)(=O)N(C)Cc2ccc(-c3nnco3)cc2)cc1	1	16	0	-1	0	22
CCCOC(=O)NC(CC)COC(=O)Nc1cc(C)ccc1C (centres undefined)	1	16	-1	-4	0	6
Cc1ccc(Cn2c(SCc3cccnc3)nc3c2c(=O)n(C)c(=O)n3C)cc1	5	5	-1	29*	0	-10
COCCCNC(=O)c1c(N)n(/N=C/c2cccnc2)c2nc3ccccc3nc12	-1	·	-2	7	0	-16
Cc1ccc(C(=O)Nc2ccc(O)c(C(=O)O)c2)o1	-2	10	-1	-1	-1	-8
N#Cc1c(-c2cccs2)cc(-c2cccnc2)nc1N	44*	6	-1	3	1	-16
Nc1ccc(-n2nnnc2-c2ccco2)cc1	7	1	-1	0	0	7
CCN(C(=O)Cc1cccs1)c1nnc(-c2cc(OC)c(OC)c(OC)c2)s1	24	8	·	-1	0	·
Clc1ccc(C2=Nn3c(nnc3-c3n[nH]c4c3CCC4)SC2)cc1	22	24	2	-1	1	-46
CC1CCN(S(=O)(=O)c2ccc(Cl)cc2)CC1	9	-1	-2	1	-1	-6
Cc1ccc2[nH]c3c(N4CCN(Cc5ccccc5)CC4)ncnc3c2c1	21	·	-2	2	0	33
COc1ccc(CCNC(=O)C2CCN(S(=O)(=O)N3CCOCC3)CC2)cc1OC	-7	5	-1	0	0	3
Cc1nnc(SCc2cn3ccsc3n2)n(N)c1=O	12	6	-1	-1	0	14
CCOC(=O)N1CCN(C(=O)CN2C(=O)CC(C)(C)S(=O)(=O)c3ccccc32)CC1	-1	-1	·	-1	-1	·
COc1ccccc1NC(=O)CSc1nnc(C)n1Cc1ccccc1	4	0	-1	-4	0	9
O=C(CN1C(=O)C2C3C=CC(C3)C2C1=O)NCCc1ccccc1 (centres undefined)	-6	-19	0	-3	0	0
COc1ccc(C2C3=C(CC(C)(C)CC3=O)Oc3ncn(CCCn4ccnc4)c(=N)c32)cc1 (centres undefined)	1	-7	0	3	2	-15
CCOC(=O)N1CCC(Nc2c(N3CCN(c4cc(Cl)ccc4C)CC3)c(=O)c2=O)CC1	8	-5	-1	64*	1	-2
CCN(CC)CCCN1C(=O)C(=O)/C(=C(/O)c2ccc3c(c2)OCO3)C1c1ccccn1 (centres undefined)	7	2	-1	0	0	-5
CC1(C)CC(=O)C2=C(C1)Nc1ccccc1NC2c1nc2ccccc2[nH]1 (centres undefined)	34*	-6	0	0	0	1
CC1=C(C(=O)Nc2ccccc2)C(c2ccc(C)o2)n2c(s/c(=C\c3ccco3)c2=O)=N1 (centres undefined)	42*	28	-1	0	0	7
CC1=CC(C)C2C(=O)N(CCCN(C)C)C(=O)C2C1 (centres undefined)	7	-12	0	-1	0	·
Cc1nc2oc3c(NCc4ccccn4)ncnc3c2c2c1COC(C)(C)C2	14	-9	0	2	0	-24
